{"source": "ChEMBL document CHEMBL1811802", "about": "“Synthesis and significant cytostatic activity of 7-hetaryl-7-deazaadenosines” (J Med Chem, 2011)", "key": {"HT-29": {"tested_on": "HT-29", "assay": "Cytotoxicity against human HT-29 cells after 3 days by MTT assay", "format": "functional, cell-based", "conditions": "HT-29, 72 h"}, "DU-145 [1]": {"tested_on": "DU-145", "assay": "Metabolic stability in human DU145 cells assessed as nucleoside formation per million of cells at 10 uM after 6 hrs by LC/MS/MS analysis", "format": "ADME, cell-based", "conditions": "du-145, 6 h", "procedure,_shortened": "(§1)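 Du145 seeded at 60% confluence in MEM/10% FBS; next day exposed to 10 μM compound for 6 or 24 h. Cells trypsinized, extracted in 70% MeOH, dried, resuspended in 1 mM ammonium phosphate pH 8.5. Nucleoside, NMP and NTP quantified by ion-pairing (dimethylhexylamine) LC/MS/MS against untreated-cell-extract standard curves; pmol per million cells.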"}, "HL-60": {"tested_on": "HL-60", "assay": "Cytotoxicity against human HL60 cells after 3 days by XTT assay", "format": "functional, cell-based", "conditions": "HL-60, 72 h", "procedure,_shortened": "(§2)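 Suspension-grown cell lines, 3-day compound incubation; viability read by XTT metabolic assay; IC50 averaged from four independent experiments.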"}, "HPAC": {"tested_on": "HPAC", "assay": "Cytotoxicity against human HPAC cells after 3 days by MTT assay", "format": "functional, cell-based", "conditions": "72 h"}, "SK-OV-3": {"tested_on": "SK-OV-3", "assay": "Cytotoxicity against human SKOV3 cells after 3 days by MTT assay", "format": "functional, cell-based", "conditions": "SK-OV-3, 72 h"}, "K562 [2]": {"tested_on": "K562", "assay": "Cytotoxicity against human K562 cells after 3 days by MTT assay", "format": "functional, cell-based", "conditions": "K562, 72 h"}, "CCRF-CEM [3]": {"tested_on": "CCRF-CEM", "assay": "Inhibition of RNA synthesis in human CCRF-CEM cells assessed as BrU incorporation at 1 to 5 times GI50 after 1 hr by FACS analysis", "format": "functional, cell-based", "procedure,_shortened": "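CCRF-CEM cultured as for cell cycle (1× or 5× GIC50), pulsed with 1 mM 5-bromouridine 30 min. Paraformaldehyde/NP-40 fixation, anti-BrdU antibody cross-reacting with BrU, FITC secondary, propidium iodide/RNase counterstain, flow cytometry at 488 nm.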"}, "PC-3 [4]": {"tested_on": "PC-3", "assay": "Cytostatic activity against human PC3 cells after 5 days by SRB assay", "format": "functional", "conditions": "PC-3, 120 h", "procedure,_shortened": "(§3)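 Cells seeded per line density, overnight at 37 °C; day-zero plate TCA-fixed. 5-fold serial dilutions added, 5-day incubation; TCA fixation, 0.057% SRB in 1% acetic acid 30 min, dye dissolved in 10 mM Tris pH 10.5, A500. Growth relative to day-zero and untreated; GIC50 from sigmoidal dose–response fit; mean of two independent experiments.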"}, "[5]": {"assay": "Antitumor activity against mouse P388D1 cells xenografted in DBA/2 mouse assessed as increase of lifespan at 35 mg/kg, ip qd administered as 2 cycles on day 1 to 3 and day 8 to 10", "conditions": "route intraperitoneal"}, "[6]": {"assay": "Antitumor activity against mouse P388D1 cells xenografted in DBA/2 mouse assessed as increase of mean survival days at 35 mg/kg, ip qd administered as 2 cycles on day 1 to 3 and day 8 to 10", "conditions": "route intraperitoneal"}, "HeLa": {"tested_on": "HeLa", "assay": "Cytotoxicity against human HeLa cells after 3 days by MTT assay", "format": "functional, cell-based", "conditions": "72 h"}, "LNCaP": {"tested_on": "LNCaP", "assay": "Cytotoxicity against human LNCAP cells after 3 days by MTT assay", "format": "functional, cell-based", "conditions": "72 h"}, "[7]": {"assay": "Cytotoxicity against human HeLaS3 cells after 3 days by XTT assay", "format": "functional, cell-based", "conditions": "HeLa S3, 72 h", "procedure,_shortened": "as §2"}, "PC-3 [8]": {"tested_on": "PC-3", "assay": "Cytotoxicity against human PC3 cells after 3 days by MTT assay", "format": "functional, cell-based", "conditions": "PC-3, 72 h"}, "SK-MEL-2": {"tested_on": "SK-MEL-2", "assay": "Cytotoxicity against human SK-MEL-2 cells after 3 days by MTT assay", "format": "functional, cell-based", "conditions": "SK-MEL-2, 72 h"}, "DU-145 [9]": {"tested_on": "DU-145", "assay": "Metabolic stability in human DU145 cells assessed as nucleoside formation per million of cells at 10 uM after 24 hrs by LC/MS/MS analysis", "format": "ADME, cell-based", "conditions": "du-145, 24 h", "procedure,_shortened": "as §1"}, "L1210": {"tested_on": "L1210", "assay": "Cytotoxicity against mouse L1210 cells after 3 days by MTT assay", "format": "functional, cell-based", "conditions": "L1210, 72 h"}, "MCF7": {"tested_on": "MCF7", "assay": "Cytotoxicity against human MCF7 cells after 3 days by MTT assay", "format": "functional, cell-based", "conditions": "MCF7, 72 h"}, "[10]": {"assay": "Cytotoxicity against human U87MG cells after 3 days by MTT assay", "format": "functional, cell-based, U-87MG ATCC", "conditions": "U-87 MG, 72 h"}, "C6": {"tested_on": "C6", "assay": "Cytotoxicity against rat C6 cells after 3 days by MTT assay", "format": "functional, cell-based", "conditions": "C6, 72 h"}, "[11]": {"assay": "Cytotoxicity against mouse P388D1 cells after 3 days by MTT assay", "format": "functional, cell-based", "conditions": "P388D1, 72 h"}, "[12]": {"assay": "Cytotoxicity against human CEM-DNR-bulk cells after 3 days by MTT assay", "format": "functional, cell-based", "conditions": "72 h"}, "MT4": {"tested_on": "MT4", "assay": "Cytostatic activity against human MT4 cells after 5 days by SRB assay", "format": "functional", "conditions": "MT4, 120 h"}, "BV-173": {"tested_on": "BV-173", "assay": "Cytotoxicity against human BV173 cells after 3 days by MTT assay", "format": "functional, cell-based", "conditions": "BV-173, 72 h"}, "A549": {"tested_on": "A549", "assay": "Cytostatic activity against human A549 cells after 5 days by SRB assay", "format": "functional", "conditions": "A549, 120 h", "procedure,_shortened": "as §3"}, "BJ": {"tested_on": "BJ", "assay": "Cytotoxicity against human BJ cells after 3 days by MTT assay", "format": "cell-based", "conditions": "72 h"}, "K562 [13]": {"tested_on": "K562", "assay": "Cytotoxicity against human paclitaxel resistant K562 cells after 3 days by MTT assay", "format": "functional, cell-based", "conditions": "K562, 72 h"}, "BT-549": {"tested_on": "BT-549", "assay": "Cytotoxicity against human BT549 cells after 3 days by MTT assay", "format": "functional, cell-based", "conditions": "BT-549, 72 h"}, "[14]": {"assay": "Antitumor activity against mouse P388D1 cells xenografted in DBA/2 mouse assessed as increase of lifespan at 75 mg/kg, ip qd administered as 2 cycles on day 1 to 3 and day 8 to 10", "format": "functional", "conditions": "route intraperitoneal", "procedure,_shortened": "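P388D1 mouse leukemia cells, grown in RPMI with 10% FBS, were implanted ip at 10^5 cells per mouse on day 0 into female DBA/2 mice (18–22 g, SPF) and randomized 10 per group. Dosing was once daily ip in 50% PEG400/deionized water (pH 7.0) on days 1–3 and 8–10, with vehicle for controls. Deaths were recorded daily, and MST and %ILS were calculated.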"}, "[15]": {"assay": "Cytostatic activity against human Hs578 cells after 5 days by SRB assay", "format": "functional", "conditions": "Hs578, 120 h", "procedure,_shortened": "as §3"}, "CCRF-CEM [16]": {"tested_on": "CCRF-CEM", "assay": "Cytotoxicity against human CCRF-CEM cells after 3 days by XTT assay", "format": "functional, cell-based", "conditions": "72 h", "procedure,_shortened": "as §2"}, "HCT-15": {"tested_on": "HCT-15", "assay": "Cytostatic activity against human HCT15 cells after 5 days by SRB assay", "format": "functional", "conditions": "HCT-15, 120 h", "procedure,_shortened": "as §3"}, "CCRF-CEM [17]": {"tested_on": "CCRF-CEM", "assay": "Induction of apoptosis in human CCRF-CEM cells at 5 time GI50 after 4 to 8 hrs using propidium iodide staining by flow cytometry", "format": "functional, cell-based", "procedure,_shortened": "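CCRF-CEM at 5 × 10^5 cells/ml in RPMI 1640/10% FCS, 37 °C, exposed to 1× or 5× GIC50; vehicle controls in parallel. Ethanol-fixed, RNase-treated, propidium iodide stained, flow cytometry; apoptosis taken as % sub-G1 particles (logarithmic mode).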"}, "DU-145 [18]": {"tested_on": "DU-145", "assay": "Metabolic stability in human DU145 cells assessed as sodium ((2R,3S,4R,5R)-5-(4-amino-7H-pyrrolo[2,3-d]pyrimidin-7-yl)-3,4-dihydroxytetrahydrofuran-2-yl)methyl hydrogentriphosphate-NTP formation per million of cells at 10 uM after 6 hrs by LC/MS/MS analysis", "format": "ADME, cell-based", "conditions": "du-145, 6 h", "procedure,_shortened": "as §1"}, "EL4": {"tested_on": "EL4", "assay": "Cytotoxicity against mouse EL4 cells after 3 days by MTT assay", "format": "functional, cell-based", "conditions": "EL4, 72 h"}, "SK-N-AS": {"tested_on": "SK-N-AS", "assay": "Cytotoxicity against human SK-N-AS cells after 3 days by MTT assay", "format": "functional, cell-based", "conditions": "72 h"}, "NCI-H23": {"tested_on": "NCI-H23", "assay": "Cytostatic activity against human NCI-H23 cells after 5 days by SRB assay", "format": "functional", "conditions": "NCI-H23, 120 h", "procedure,_shortened": "as §3"}}, "note": "Active and inactive are the calls of the source. The calls are words filed in the database; no cut-off is given here."}
{"compound": "Nc1ncnc2c1c(-c1cccs1)cn2[C@@H]1O[C@H](CO)[C@@H](O)[C@H]1O", "values": [{"measurement": "IC50", "setting": "HT-29", "value": 96, "unit": "nM"}, {"measurement": "Stability", "setting": "DU-145 [1]", "value": 4.66, "unit": "pmol"}, {"measurement": "IC50", "setting": "HL-60", "value": 950, "unit": "nM"}, {"measurement": "IC50", "setting": "HPAC", "value": 70, "unit": "nM"}, {"measurement": "IC50", "setting": "SK-OV-3", "value": "> 10000", "unit": "nM"}, {"measurement": "IC50", "setting": "K562 [2]", "value": 25, "unit": "nM"}, {"measurement": "inhibition", "setting": "CCRF-CEM [3]", "value": "Active"}, {"measurement": "GI50", "setting": "PC-3 [4]", "value": 1620, "unit": "nM"}, {"measurement": "Activity", "setting": "[5]", "value": 28, "unit": "%"}, {"measurement": "MSD", "setting": "[6]", "value": 15, "unit": "days"}, {"measurement": "IC50", "setting": "HeLa", "value": 33, "unit": "nM"}, {"measurement": "IC50", "setting": "LNCaP", "value": 18, "unit": "nM"}, {"measurement": "IC50", "setting": "[7]", "value": 20, "unit": "nM"}, {"measurement": "IC50", "setting": "PC-3 [8]", "value": 8730, "unit": "nM"}, {"measurement": "IC50", "setting": "SK-MEL-2", "value": 1980, "unit": "nM"}, {"measurement": "Stability", "setting": "DU-145 [9]", "value": 30.4, "unit": "pmol"}, {"measurement": "IC50", "setting": "L1210", "value": 115, "unit": "nM"}, {"measurement": "IC50", "setting": "MCF7", "value": 528, "unit": "nM"}, {"measurement": "IC50", "setting": "[10]", "value": "> 10000", "unit": "nM"}, {"measurement": "IC50", "setting": "C6", "value": 4540, "unit": "nM"}, {"measurement": "IC50", "setting": "[11]", "value": 28, "unit": "nM"}, {"measurement": "IC50", "setting": "[12]", "value": 91, "unit": "nM"}, {"measurement": "GI50", "setting": "MT4", "value": 35, "unit": "nM"}, {"measurement": "IC50", "setting": "BV-173", "value": 105, "unit": "nM"}, {"measurement": "GI50", "setting": "A549", "value": 7, "unit": "nM"}, {"measurement": "IC50", "setting": "BJ", "value": 9850, "unit": "nM"}, {"measurement": "IC50", "setting": "K562 [13]", "value": 47, "unit": "nM"}, {"measurement": "IC50", "setting": "BT-549", "value": 119, "unit": "nM"}, {"measurement": "Activity", "setting": "[14]", "value": 29, "unit": "%"}, {"measurement": "GI50", "setting": "[15]", "value": 12, "unit": "nM"}, {"measurement": "IC50", "setting": "CCRF-CEM [16]", "value": 50, "unit": "nM"}, {"measurement": "GI50", "setting": "HCT-15", "value": 11, "unit": "nM"}, {"measurement": "Activity", "setting": "CCRF-CEM [17]", "value": "Active"}, {"measurement": "Stability", "setting": "DU-145 [18]", "value": 0.53, "unit": "pmol"}, {"measurement": "IC50", "setting": "EL4", "value": 9300, "unit": "nM"}, {"measurement": "IC50", "setting": "SK-N-AS", "value": "> 10000", "unit": "nM"}, {"measurement": "GI50", "setting": "NCI-H23", "value": 3.7, "unit": "nM"}]}
